Experimental data from ChEMBL document CHEMBL4024779, “Novel Terminal Bipheny-Based Diapophytoene Desaturases (CrtN) Inhibitors as Anti-MRSA/VISR/LRSA Agents with Reduced hERG Activity” (J Med Chem, 2018).
Active and inactive are the calls of the source. The rule behind the calls is not given here.

Legend:
[1] = (§1) Half life in human liver microsomes at 2 uM after 60 mins in presence of NADPH by LC-MS/MS method; type: ADME, microsome; conditions: liver microsomes
Staphylococcus aureus [2] = test: In vivo anti-virulence activity against methicillin-resistant Staphylococcus aureus LRSA56 infected in BALB/c mouse model assessed as reduction in bacterial load in kidney at 0.1 mg bid for 3.5 days administered intraperitoneally 6 hrs post infection by serial dilution method relative to control; type: functional; design: scale not given: the % may be the effect or the level left
Procedure, shortened: (§2)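 Mice were infected by retro-orbital injection with LRSA56 (5.0 × 10^7 CFU) or LRSA202 (7.0 × 10^7 CFU). Compound was given intraperitoneally 6 h after infection. […] Log10 CFU was counted in kidneys and hearts, with groups compared by two-tailed Mann-Whitney test.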

[3] = Cmax in Sprague-Dawley rat at 10 mg/kg, po administered as single dose by LC-MS/MS analysis; type: ADME, organism-based; design: dose 10 mg/kg, route oral; conditions: in vivo
[4] = Half life in mouse at 2 mg/kg, iv administered as single dose by LC-MS/MS analysis; type: ADME, organism-based; conditions: in vivo
[5] = AUC (0 to infinity) in Sprague-Dawley rat at 10 mg/kg, ip administered as single dose by LC-MS/MS analysis; type: ADME, organism-based; design: dose 10 mg/kg, time infinity, route intraperitoneal; conditions: in vivo
Liver = test: as §1; type: ADME, microsome; conditions: microsomes, 1 h, 2 µM
Staphylococcus aureus [6] = test: In vivo anti-virulence activity against methicillin-resistant Staphylococcus aureus NF65Y infected in BALB/c mouse model assessed as reduction in bacterial load in heart at 0.1 mg bid for 3.5 days administered intraperitoneally 6 hrs post infection by serial dilution method relative to linezolid; type: functional, organism-based
Procedure, shortened: (§3)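 Mice infected retro-orbitally with S. aureus NF65Y (3.5 × 10^8 CFU) or XN108 (2.1 × 10^8 CFU). Test compound given i.p. b.i.d. starting 6 h post-infection. […] Log10 CFU per kidney and heart counted. Two-tailed Mann−Whitney test.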

[7] = target: T1, 4,4'-diapophytoene desaturase (4,4'-diaponeurosporene-forming) (Staphylococcus aureus (strain USA300)) (UniProt Q2FDU6); conditions: Staphylococcus aureus LAC, 1 uM
T1 sequence (whole entry): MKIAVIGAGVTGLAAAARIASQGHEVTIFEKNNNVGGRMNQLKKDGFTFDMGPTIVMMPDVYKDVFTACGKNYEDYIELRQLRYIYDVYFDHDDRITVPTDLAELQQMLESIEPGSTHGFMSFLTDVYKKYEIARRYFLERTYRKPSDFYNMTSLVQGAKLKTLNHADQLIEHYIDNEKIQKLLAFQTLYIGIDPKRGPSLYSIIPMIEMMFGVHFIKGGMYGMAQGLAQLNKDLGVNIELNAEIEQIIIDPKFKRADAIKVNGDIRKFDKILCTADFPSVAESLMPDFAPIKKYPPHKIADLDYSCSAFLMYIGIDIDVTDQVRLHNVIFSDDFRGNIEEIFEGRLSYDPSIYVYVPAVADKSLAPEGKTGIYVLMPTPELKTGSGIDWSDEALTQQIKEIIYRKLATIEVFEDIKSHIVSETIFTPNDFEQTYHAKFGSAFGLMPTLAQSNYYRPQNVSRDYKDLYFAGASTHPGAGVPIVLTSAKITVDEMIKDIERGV

[8] = target: T2, 4,4'-diapophytoene desaturase (4,4'-diaponeurosporene-forming) (Staphylococcus aureus (strain Mu50 / ATCC 700699)) (UniProt Q99R76); conditions: Staphylococcus aureus subsp. aureus Mu50; 1 uM
T2 sequence (whole entry): T1 sequence (whole entry)

Staphylococcus aureus [9] = test: In vivo anti-virulence activity against methicillin-resistant Staphylococcus aureus LRSA56 infected in BALB/c mouse model assessed as reduction in bacterial load in kidney at 0.1 mg bid for 3.5 days administered intraperitoneally 6 hrs post infection by serial dilution method relative to linezolid; type: functional; design: scale not given: the % may be the effect or the level left; procedure, shortened: as §2
[10] = AUC (0 to infinity) in mouse at 10 mg/kg, po administered as single dose by LC-MS/MS analysis; type: ADME, organism-based; design: dose 10 mg/kg, time infinity, route oral; conditions: in vivo
[11] = Tmax in mouse at 2 mg/kg, iv administered as single dose by LC-MS/MS analysis; type: ADME, organism-based; conditions: in vivo
[12] = Inhibition of CrtN in methicillin-resistant Staphylococcus aureus LRSA205 assessed as reduction in staphyloxanthin levels after 48 hrs by spectrophotometric method-based pigment inhibition assay
Rattus norvegicus [13] = test: Toxicity in Sprague-Dawley rat at 60 to 1000 mg/kg, po administered as single dose assessed as mortality measured during 2 weeks post administration; type: organism-based; conditions: in vivo, 336 h
Procedure, shortened: (§4)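 Rats, 30 in total, randomised into three groups. Each received a single oral dose of 60, 250 or 1000 mg/kg on day 1. Poisoning symptoms, mortality, behaviour, water and food consumption and body weight monitored immediately and over 2 weeks.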

[14] = AUC (0 to 24 hrs) in Sprague-Dawley rat at 5 mg/kg, iv administered as single dose by LC-MS/MS analysis; type: ADME, organism-based; design: dose 5 mg/kg, time < 24 hr, route intravenous; conditions: in vivo
Staphylococcus aureus [15] = test: In vivo anti-virulence activity against methicillin-resistant Staphylococcus aureus LRSA202 infected in BALB/c mouse model assessed as reduction in bacterial load in heart at 0.1 mg bid for 3.5 days administered intraperitoneally 6 hrs post infection by serial dilution method relative to control; type: functional, organism-based; procedure, shortened: as §2
Staphylococcus aureus [16] = test: In vivo anti-virulence activity against Staphylococcus aureus Newman infected in BALB/c mouse model assessed as reduction in bacterial load in heart at 0.2 mg bid for 3.5 days administered orally 6 hrs post infection by serial dilution method relative to control; type: functional, organism-based
Procedure, shortened: (§5)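 Mice got 3.1 × 10^7 CFU S. aureus Newman by retro-orbital injection. Oral compound was given b.i.d. for 3.5 d, starting 6 h after infection. […] Log10 CFU was counted per kidney and per heart.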

Staphylococcus aureus [17] = test: In vivo anti-virulence activity against Staphylococcus aureus Newman infected in BALB/c mouse model assessed as reduction in bacterial load in kidney at 0.2 mg bid for 3.5 days administered orally 6 hrs post infection by serial dilution method relative to control; type: functional; design: scale not given: the % may be the effect or the level left; procedure, shortened: as §5
Staphylococcus aureus [18] = test: In vivo anti-virulence activity against methicillin-resistant Staphylococcus aureus XN108 infected in BALB/c mouse model assessed as reduction in bacterial load in heart at 0.1 mg bid for 3.5 days administered intraperitoneally 6 hrs post infection by serial dilution method relative to linezolid; type: functional, organism-based; procedure, shortened: as §3
Staphylococcus aureus [19] = test: In vivo anti-virulence activity against methicillin-resistant Staphylococcus aureus Mu50 infected in BALB/c mouse model assessed as reduction in bacterial load in heart at 0.05 mg bid for 3.5 days administered intraperitoneally 6 hrs post infection by serial dilution method; type: functional; design: scale not given: the % may be the effect or the level left
Procedure, shortened: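 Mice were challenged with 1.3 × 10^9 CFU Mu50. Compound was given intraperitoneally, either 24 h before or 6 h after infection. Log10 CFU was counted in kidneys and hearts.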

Staphylococcus aureus [20] = test: In vivo anti-virulence activity against methicillin-resistant Staphylococcus aureus LRSA202 infected in BALB/c mouse model assessed as reduction in bacterial load in kidney at 0.1 mg bid for 3.5 days administered intraperitoneally 6 hrs post infection by serial dilution method relative to control; type: functional, organism-based; procedure, shortened: as §2
Rattus norvegicus [21] = test: Toxicity in Sprague-Dawley rat at 60 to 1000 mg/kg, po administered as single dose assessed as mortality measured immediately post administration; type: organism-based; conditions: in vivo; procedure, shortened: as §4
Cytochrome P450 2C8 = Cytochrome P450 2C8 (Homo sapiens, UniProt P10632); test: Inhibition of CYP2C8 in human liver microsomes using paclitaxel as substrate upto 10 uM after 20 mins in presence of NADPH by LC-MS/MS analysis; type: ADME
Cytochrome P450 2C8, sequence (P10632 whole entry): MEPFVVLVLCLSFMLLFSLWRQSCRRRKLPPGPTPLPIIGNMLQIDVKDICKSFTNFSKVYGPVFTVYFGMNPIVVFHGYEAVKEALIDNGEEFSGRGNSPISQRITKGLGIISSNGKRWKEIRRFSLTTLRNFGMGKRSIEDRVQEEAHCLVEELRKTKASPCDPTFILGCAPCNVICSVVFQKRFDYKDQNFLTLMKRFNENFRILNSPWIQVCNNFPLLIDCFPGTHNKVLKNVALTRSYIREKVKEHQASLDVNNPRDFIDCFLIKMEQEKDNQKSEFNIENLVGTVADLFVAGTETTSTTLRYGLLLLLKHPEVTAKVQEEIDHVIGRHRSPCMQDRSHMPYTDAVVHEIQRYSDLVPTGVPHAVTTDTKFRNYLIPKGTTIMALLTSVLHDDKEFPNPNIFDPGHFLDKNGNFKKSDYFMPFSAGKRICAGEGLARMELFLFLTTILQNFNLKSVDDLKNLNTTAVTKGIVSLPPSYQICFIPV

For `CN(C/C=C/c1ccc(-c2ccccc2)cc1)Cc1cccc2cc[nH]c12.Cl`, the half-life at 2 µM [1] was 93.7 min.
In the case of `CN(C/C=C/c1ccc(-c2ccccc2)cc1)Cc1coc2ccccc12.Cl`, the Activity (Staphylococcus aureus [2]) is reported as greater than 83%, the Cmax [3] is reported as 213 ng/mL and the half-life [4] is reported as 123 min. For the same compound, the AUC(0-inf) [5] was 1090 µg·h/mL, the t1/2 (Liver) was 50.7 min and the Activity (Staphylococcus aureus [6]) was “Active”. It also gave a Survival [7] of 2.3%, a Survival [8] of 0.4% and an Activity (Staphylococcus aureus [9]) greater than 54.3%. It also gave an AUC(0-inf) [10] of 4560 ng·h/mL, a Tmax [11] of 4.8 min and an IC50 [12] of 10.5 nM. For the same compound, the Activity (Rattus norvegicus [13]) was “Non-Toxic”, the AUC(0-t) at 24 h [14] was 2810 ng·h/mL and the Activity (Staphylococcus aureus [15]) was “Active”. The Activity (Staphylococcus aureus [16]) was “inactive”, the Activity (Staphylococcus aureus [17]) was 90% and the Activity (Staphylococcus aureus [18]) was “Active”. The Activity (Staphylococcus aureus [19]) was greater than 99.8%, the Activity (Staphylococcus aureus [20]) was “Active” and the Activity (Rattus norvegicus [21]) was “Non-Toxic”. It also gave an IC50 (Cytochrome P450 2C8) greater than 10 µM.
